Test [1] in a line: Selectivity given as ratio of pKb value against Alpha-1D receptor to pKb value against Alpha-1B receptor in rat. In kind it is functional.
Test [2] deals with Alpha adrenergic receptor 1A and 1D (Rattus norvegicus) (UniProt P23944+P43140). The test is described as follows: Selectivity given as ratio of pKb value against Alpha-1D receptor to pKb value against alpha1A receptor in rat. The format is functional.
Test [3] has as its target T1, Alpha-1B adrenergic receptor (Rattus norvegicus) (UniProt P15823).
T1 sequence (whole entry): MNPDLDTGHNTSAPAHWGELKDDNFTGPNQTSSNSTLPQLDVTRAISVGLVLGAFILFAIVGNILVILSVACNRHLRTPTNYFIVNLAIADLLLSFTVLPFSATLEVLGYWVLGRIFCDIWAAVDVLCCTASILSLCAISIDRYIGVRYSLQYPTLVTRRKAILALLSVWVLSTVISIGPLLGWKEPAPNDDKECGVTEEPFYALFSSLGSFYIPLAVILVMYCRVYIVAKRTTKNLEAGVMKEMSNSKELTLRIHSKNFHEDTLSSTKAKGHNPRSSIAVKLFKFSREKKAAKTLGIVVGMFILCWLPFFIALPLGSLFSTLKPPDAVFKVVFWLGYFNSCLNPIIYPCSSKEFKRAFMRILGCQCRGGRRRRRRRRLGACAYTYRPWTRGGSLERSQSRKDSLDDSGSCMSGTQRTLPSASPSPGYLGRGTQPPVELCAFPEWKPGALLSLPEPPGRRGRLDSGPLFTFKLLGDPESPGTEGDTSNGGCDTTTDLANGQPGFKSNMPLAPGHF
The test is described as follows: Inhibition of (-)-phenylephrine-induced contraction of rat spleen (Alpha-1B adrenergic receptor ). The format is functional, tissue-based. In a few lines:
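Rat spleen strips in buffer containing 4 µM propranolol to block β-adrenoceptors, 1 g resting tension, 2 h equilibration. Isometric cumulative phenylephrine curves at 30 min intervals; first discarded, second control.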

Test [4] deals with T2, Alpha-1A adrenergic receptor (Rattus norvegicus) (UniProt P43140).
T2 sequence (whole entry): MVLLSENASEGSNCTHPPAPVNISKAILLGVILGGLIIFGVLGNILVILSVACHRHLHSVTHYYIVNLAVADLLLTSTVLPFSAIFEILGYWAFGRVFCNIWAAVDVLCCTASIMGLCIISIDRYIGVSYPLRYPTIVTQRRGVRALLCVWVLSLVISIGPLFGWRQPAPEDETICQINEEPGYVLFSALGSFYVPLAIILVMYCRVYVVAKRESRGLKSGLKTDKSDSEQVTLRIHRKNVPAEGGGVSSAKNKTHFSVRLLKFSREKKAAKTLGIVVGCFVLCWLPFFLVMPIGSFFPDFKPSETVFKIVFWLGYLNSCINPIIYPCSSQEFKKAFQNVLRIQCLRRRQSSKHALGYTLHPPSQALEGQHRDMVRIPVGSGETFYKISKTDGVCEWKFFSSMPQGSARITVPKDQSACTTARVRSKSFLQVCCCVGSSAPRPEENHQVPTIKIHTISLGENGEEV
The test is described as follows: Inhibition of (-)-noradrenaline-induced contraction of rat prostatic vas deferens (alpha1A receptor). In kind it is functional. A digest of the protocol:
(§1)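 Rat prostatic vas deferens portion equilibrated 60 min, washed every 15 min, primed twice with 10 µM noradrenaline, re-equilibrated 60 min; control noradrenaline concentration-response curve, then antagonist 30 min before repeat curve.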

For test [5], the target named is Alpha adrenergic receptor 1A and 1B (Rattus norvegicus) (UniProt P15823+P43140). The test is described as follows: Selectivity given as ratio of pKb value against alpha1A receptor to pKb value against alpha-1B receptor in rat. The format is functional.
Test [6] addresses T3, Alpha-1D adrenergic receptor (Rattus norvegicus) (UniProt P23944).
T3 sequence (whole entry): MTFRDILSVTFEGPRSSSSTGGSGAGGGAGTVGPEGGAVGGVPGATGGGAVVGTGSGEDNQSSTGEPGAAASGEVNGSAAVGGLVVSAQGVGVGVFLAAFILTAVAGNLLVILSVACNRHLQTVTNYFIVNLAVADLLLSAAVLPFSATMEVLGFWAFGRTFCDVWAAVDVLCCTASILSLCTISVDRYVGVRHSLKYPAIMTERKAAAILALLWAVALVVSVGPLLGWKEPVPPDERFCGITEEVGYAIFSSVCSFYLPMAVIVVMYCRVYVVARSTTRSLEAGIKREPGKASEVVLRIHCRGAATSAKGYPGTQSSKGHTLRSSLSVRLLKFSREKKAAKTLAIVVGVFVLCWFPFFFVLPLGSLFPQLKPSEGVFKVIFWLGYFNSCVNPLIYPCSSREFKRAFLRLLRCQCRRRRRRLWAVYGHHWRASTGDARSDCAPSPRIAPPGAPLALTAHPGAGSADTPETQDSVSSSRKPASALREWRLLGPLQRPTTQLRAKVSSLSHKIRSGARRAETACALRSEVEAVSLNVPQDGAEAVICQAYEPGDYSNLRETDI
The test is described as follows: Inhibition of (-)-noradrenaline-induced contraction of rat thoracic aorta (Alpha-1D adrenergic receptor). In kind it is functional, tissue-based. A digest of the protocol: (§2)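 Endothelium-denuded rat thoracic aorta strips (denudation confirmed by no 100 µM acetylcholine relaxation after 1 µM noradrenaline) in Tyrode, 1 g tension, ≥2 h equilibration. Cumulative (-)-noradrenaline curves at 1 h intervals; third as control, antagonist 30 min before fourth.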

Test [7] deals with T2, Alpha-1A adrenergic receptor (Rattus norvegicus). Nature of the test: Antagonistic activity against (-)-noradrenaline-induced contraction of rat prostatic vas deferens (Alpha-1A adrenergic receptor). The format is functional, tissue-based. In a few lines:
as §1

Test [8] concerns the target T4, Alpha-1D adrenergic receptor (Rattus norvegicus, UniProt P23944).
T4 sequence (P23944 whole entry): T3 sequence (whole entry)
Nature of the test: Antagonistic activity against (-)-noradrenaline-induced contraction of rat thoracic aorta (Alpha-1D adrenergic receptor). In kind it is functional, tissue-based. The following applies: read-out: pA2 (converted). A digest of the protocol:
as §2

In test [9] the target is T5, Alpha-1A adrenergic receptor (Rattus norvegicus, UniProt P43140).
T5 sequence (P43140 whole entry): T2 sequence (whole entry)
The test is described as follows: Antagonistic activity against (-)-noradrenaline-induced contraction of rat prostatic vas deferens (Alpha-1A adrenergic receptor ). The format is functional, tissue-based. As to conditions: read-out: pA2 (converted). In a few lines: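 Rat prostatic vas deferens segments equilibrated 60 min, washed every 15 min, primed twice with 10 µM noradrenaline, then re-equilibrated 60 min. Basal noradrenaline concentration-response curve, then repeat after 30 min antagonist equilibration.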

Usually pKb stands for −log10 of the Kb, conventionally taken in molar units. Low readings indicate a large Kb, high ones a small Kb. `COc1cccc(OC)c1OCCNCC1CO[C@@H](c2cccc3ccccc23)O1.O=C(O)C(=O)O` (some centres undefined): the Selectivity was 5 in test [1], 24 in test [2] and 0.2 in test [5]. Moreover, the pKb worked out at 6.38 in test [3], 5.69 in [4] and 7.07 in test [6].

With `COc1cccc(OC)c1OCCNCC1CO[C@@](C)(c2ccccc2)O1.O=C(O)C(=O)O` (some centres undefined), the Selectivity came to 7 in test [1], 11 in test [2] and 0.6 in test [5]. Also, the figures for the pKb in [3], in [4] and in [6] were 5.93, 5.74 and 6.69, respectively.

Regarding `COc1ccccc1N1CCN(CCN2C(=O)CC3(CCCC3)CC2=O)CC1`, the pKb came out at 7.48 in test [3] and 8.4 in test [6].

Turning to `O=C(O)C(=O)O.c1ccc(OCCNCC2CO[C@@H](c3ccccc3)O2)cc1` (some centres undefined), the Selectivity came to 4 in test [1], 9 in test [2] and 0.4 in [5]. In addition, the values for the pKb in [3], in test [4] and in test [6] were 6.4, 6.01 and 6.94, respectively.

For `COc1cccc(OC)c1OCCNCC1CO[C@H](c2ccccc2)O1.O=C(O)C(=O)O` (some centres undefined), the pKb in [7] came out at 6.61; in test [3] it was 5.7; in [6] it was 6.44. The Selectivity was 6 in test [1], 0.7 in test [2] and 8 in [5].

On to `COc1cccc(OC)c1OCCNCC1CO[C@@H](Cc2ccccc2)O1.O=C(O)C(=O)O` (some centres undefined), for which the results for the Selectivity in test [1], in test [2] and in [5] were 5, 0.2 and 23, respectively. Further, the pKb in test [3] stood at 5.45; in [4], 6.82; in [6], 6.

Turning to `COc1cccc(OC)c1OCCNCC1CO[C@H](C(c2ccccc2)c2ccccc2)O1.O=C(O)C(=O)O` (some centres undefined), the Selectivity in test [1] turned out to be 44; in [2], 36; in test [5], 12. Also, the negative logarithm of the Kb (pKb) amounted to 5.51 in test [3], 5.6 in test [4] and 7.15 in test [6].

For `COc1cccc(OC)c1OCCNCC1CO[C@H](c2cccc3ccccc23)O1.O=C(O)C(=O)O` (some centres undefined), the figures for the Selectivity in test [1], in test [2] and in test [5] were 9, over 209 and under 0.04, respectively. For the same molecule, the negative-log Kb (pKb) is 6.38 in [3], under 5 in test [4] and 7.32 in [6].

Take `O=C(O)C(=O)O.c1ccc(OCCNCC2COC3(CCCCC3)O2)cc1` (centres undefined): the results for the Selectivity in [1], in test [2] and in test [5] were 2, 19 and 0.1, respectively. The pKb in [3] came out at 6.2; in test [4] it was 5.27; in test [6], 6.54.

As to `COc1cccc(OC)c1OCCNCC1CO[C@@H](c2ccccc2)O1.O=C(O)C(=O)O` (some centres undefined), the Selectivity turned out to be 1 in test [1], 0.7 in test [2] and 1 in [5]. In addition, the results for the pKb in test [3], in test [4] and in [6] were 6.19, 6.31 and 6.18, respectively.

`COc1cccc(OC)c1OCCNCC1CO[C@](C)(c2ccccc2)O1.O=C(O)C(=O)O` (some centres undefined): in test [8], the Kb was 0.129 µM. In addition, the Selectivity came out at 21 in test [1], 12 in test [2] and 2 in [5]. For the same molecule, the pKb in test [3] is 5.56; in test [4] it was 5.8.

For `COc1cccc(OC)c1OCCNCC1COc2ccccc2O1` (centres undefined), the values for the Kb in test [8] and in [9] were 0.00251 µM and 0.000437 µM, respectively.

In the case of `COc1cccc(OC)c1OCCNCC1COC(c2ccc3ccccc3c2)O1.O=C(O)C(=O)O` (centres undefined), the Selectivity in test [1] was 33; in [2], 7; in test [5], 5. The pKb in [3] stood at 5.12; in [4] it was 5.79; in test [6], 6.65.

As for `O=C(O)C(=O)O.c1ccc(OCCNCC2CO[C@H](c3ccccc3)O2)cc1` (some centres undefined), the Selectivity in [1] amounted to 6; in test [2] it was 45; in [5], 0.1. The values for the pKb in test [3], in [4] and in test [6] were 6.3, 5.44 and 7.09, respectively.

As to `COc1cccc(OC)c1OCCNCC1CO[C@H](Cc2ccccc2)O1.O=C(O)C(=O)O` (some centres undefined), the Selectivity in test [1] came out at 0.2; in test [2], 0.6; in [5], 0.4. Also, the pKb in [3] was found to be 5.77; in [4] it was 5.36; in test [6], 5.13.

Regarding `COc1cccc(OC)c1OCCNCC1CO[C@@H](C(c2ccccc2)c2ccccc2)O1.O=C(O)C(=O)O` (some centres undefined), the Selectivity in test [1] was determined as 28; in [2], 1; in test [5], 21. Further, the negative logarithm of the Kb (pKb) in test [3] was determined as 5.44; in test [4], 6.77; in test [6] it was 6.88.

As to `COc1cccc(OC)c1OCCNCC1COC(c2ccccc2)(c2ccccc2)O1.O=C(O)C(=O)O` (centres undefined), the Kb in test [8] is 0.117 µM. For the same molecule, the values for the Selectivity in test [1], in test [2] and in [5] were 11, 16 and 0.7, respectively. Further, the results for the pKb in [3] and in [4] were 5.89 and 5.73, respectively.

(Values after ChEMBL document CHEMBL1136765, “1,3-dioxolane-based ligands as a novel class of alpha1-adrenoceptor antagonists” (J Med Chem, 2003).)
